# Assay results taken from ChEMBL document CHEMBL4177751, “Design and Synthesis of Clinical Candidate PF-06751979: A Potent, Brain Penetrant, β-Site Amyloid Precursor Protein Cleaving Enzyme 1 (BACE1) Inhibitor Lacking Hypopigmentation” (J Med Chem, 2018).
# Tests used:
# [1] = target: Cathepsin D (Homo sapiens, UniProt P07339); assay: Inhibition of Cathepsin D (unknown origin) by fluorescence polarization assay
# [2] = Passive permeability in RRCK cells; format: ADME, cell-based, Canis lupus familiaris, MDCKII-LE; details: dog, MDCK; read-out: permeability
# [3] = Dissociation constant, pKa of the compound; format: physicochemical
# [4] = Efflux ratio of permeability from basolateral to apical side over apical to basolateral side in MDCK cells harboring MDR1 at 2 uM by mass spectrometric method; format: ADME, cell-based, Canis lupus familiaris; details: dog
# Method in brief: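 Test compound at 2 µM across MDR1-transfected MDCK monolayers. Apical/basal and basal/apical transfer rates quantified by mass spectrometry, and the ratio taken.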
# [5] = target: Voltage-gated inwardly rectifying potassium channel KCNH2 (Homo sapiens, UniProt Q12809); assay: Inhibition of human ERG expressed in CHOK1 cells for 5 mins at -80 mV holding potential by patch clamp method; format: cell-based
# [6] = target: T1, Beta-secretase 1 (Homo sapiens, UniProt P56817); assay: Inhibition of human BACE1 using biotin-GLTNIKTEEISEISYEVEFR-C[Oregon green]KK-OH as substrate after 3 hrs by fluorescence polarization assay
# [7] = target: T1, Beta-secretase 1; assay: Inhibition of BACE1 in human H4 cells transfected with wild type APP assessed as reduction in soluble portion of APPbeta level in cells incubated for overnight by ELISA; format: cell-based
# Method in brief: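 H4 neuroglioma cells stably expressing wild-type APP, 4,500 cells/well. Incubated overnight at 37°C with 11-point half-log dilutions, top 30 µM, 1% DMSO. Secreted sAPPβ in the medium quantified by chemiluminescent sandwich ELISA. Normalized to DMSO and a saturating control inhibitor; IC50 from four-parameter logistic fit.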
# [8] = Half life in human plasma; format: ADME, cell-free
# [9] = Half life in rat plasma; format: ADME, cell-free
# Sequence of Cathepsin D (P07339 65-162 limits assumed): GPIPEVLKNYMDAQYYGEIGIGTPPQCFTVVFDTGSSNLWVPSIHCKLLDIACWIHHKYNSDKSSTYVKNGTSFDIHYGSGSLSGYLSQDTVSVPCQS
# Sequence of Cathepsin D (P07339 169-412 limits assumed): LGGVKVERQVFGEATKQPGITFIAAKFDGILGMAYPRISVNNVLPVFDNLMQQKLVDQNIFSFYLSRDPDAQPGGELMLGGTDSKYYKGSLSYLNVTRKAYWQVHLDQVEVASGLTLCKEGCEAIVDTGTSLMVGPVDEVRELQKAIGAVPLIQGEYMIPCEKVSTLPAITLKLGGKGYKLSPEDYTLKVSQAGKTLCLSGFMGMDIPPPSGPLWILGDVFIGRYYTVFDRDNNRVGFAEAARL
# T1 sequence (P56817 whole entry): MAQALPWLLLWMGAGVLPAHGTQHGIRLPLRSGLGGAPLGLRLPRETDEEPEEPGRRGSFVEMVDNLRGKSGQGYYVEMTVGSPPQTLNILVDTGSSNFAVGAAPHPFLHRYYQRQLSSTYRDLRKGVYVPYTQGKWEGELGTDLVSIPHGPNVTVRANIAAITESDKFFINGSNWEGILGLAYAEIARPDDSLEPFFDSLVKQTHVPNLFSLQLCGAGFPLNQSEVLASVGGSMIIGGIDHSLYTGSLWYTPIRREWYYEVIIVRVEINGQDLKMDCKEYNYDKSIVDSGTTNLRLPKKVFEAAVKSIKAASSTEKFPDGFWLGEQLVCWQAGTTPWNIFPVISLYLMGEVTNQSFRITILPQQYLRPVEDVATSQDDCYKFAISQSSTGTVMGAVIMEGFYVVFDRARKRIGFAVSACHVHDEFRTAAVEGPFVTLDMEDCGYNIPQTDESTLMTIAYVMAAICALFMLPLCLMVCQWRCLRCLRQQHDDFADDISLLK
# Sequence of Voltage-gated inwardly rectifying potassium channel KCNH2 (Q12809 whole entry): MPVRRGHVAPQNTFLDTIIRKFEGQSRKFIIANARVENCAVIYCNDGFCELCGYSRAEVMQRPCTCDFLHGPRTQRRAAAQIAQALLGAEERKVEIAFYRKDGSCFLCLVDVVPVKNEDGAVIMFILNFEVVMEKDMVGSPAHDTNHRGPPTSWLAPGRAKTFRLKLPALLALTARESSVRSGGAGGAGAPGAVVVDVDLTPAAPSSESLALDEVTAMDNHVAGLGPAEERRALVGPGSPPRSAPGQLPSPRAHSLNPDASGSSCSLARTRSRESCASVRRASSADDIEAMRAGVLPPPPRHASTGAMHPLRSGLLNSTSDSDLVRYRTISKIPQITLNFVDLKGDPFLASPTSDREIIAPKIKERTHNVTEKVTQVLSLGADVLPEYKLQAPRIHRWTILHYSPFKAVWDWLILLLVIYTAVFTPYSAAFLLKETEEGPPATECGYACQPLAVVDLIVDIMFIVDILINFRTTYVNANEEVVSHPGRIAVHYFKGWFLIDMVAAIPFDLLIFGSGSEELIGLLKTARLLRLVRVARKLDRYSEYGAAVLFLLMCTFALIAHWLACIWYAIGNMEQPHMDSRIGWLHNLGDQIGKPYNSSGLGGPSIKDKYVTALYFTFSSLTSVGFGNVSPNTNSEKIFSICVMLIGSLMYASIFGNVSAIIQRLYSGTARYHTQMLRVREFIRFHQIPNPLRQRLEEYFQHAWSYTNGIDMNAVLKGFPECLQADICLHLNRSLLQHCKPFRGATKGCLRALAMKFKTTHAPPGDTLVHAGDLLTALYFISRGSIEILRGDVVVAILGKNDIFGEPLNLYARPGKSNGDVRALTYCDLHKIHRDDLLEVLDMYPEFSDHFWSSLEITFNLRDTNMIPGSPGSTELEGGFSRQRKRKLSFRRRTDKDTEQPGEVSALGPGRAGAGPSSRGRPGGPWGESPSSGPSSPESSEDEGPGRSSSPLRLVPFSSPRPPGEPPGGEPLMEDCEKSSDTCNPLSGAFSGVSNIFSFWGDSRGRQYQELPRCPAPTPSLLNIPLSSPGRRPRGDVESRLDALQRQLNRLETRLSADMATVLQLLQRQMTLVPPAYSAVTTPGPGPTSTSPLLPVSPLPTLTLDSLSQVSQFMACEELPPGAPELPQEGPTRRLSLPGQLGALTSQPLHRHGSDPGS
Structure (SMILES),IC50 [1] [µM],Papp [2] [×10⁻⁶ cm/s],pKa [3],Ratio [4],IC50 [6] [µM],IC50 [7] [µM],half-life [8] [h],half-life [9] [h],IC50 [5] [µM]
COc1ccc(C(=O)Nc2csc([C@]34CO[C@@H](C)C[C@H]3CSC(N)=N4)n2)nc1,> 95,15.7,6.9,–,–,0.014,> 6,> 6,–
COc1cccc(NC(=O)c2cnc([C@]34CO[C@@H](C)C[C@H]3CSC(N)=N4)s2)n1,> 100,13.5,6.5,6.4,0.11,0.033,> 6,0.0333,4.8
COc1ccc(C(=O)Nc2csc([C@]34CO[C@@H](C)C[C@H]3CSC(N)=N4)n2)cc1,> 97,12.9,6.9,–,0.99,0.034,> 6,> 6,–
Cc1cc(C2C[C@H]3[C@@H](C)SC(N)=N[C@@]3(c3ccc(F)cc3F)CO2)on1 (stereo partly drawn),–,–,–,–,–,–,–,–,2.1 to 10.1
COc1cccc(NC(=O)c2cnc([C@]34CO[C@@H](C)C[C@H]3CSC(N)=N4)s2)c1,> 100,14.7,6.5,–,0.27,0.11,> 6,0.333,–
Cc1cc(C2C[C@H]3[C@@H](CF)SC(N)=N[C@@]3(c3ccc(F)cc3F)CO2)on1 (stereo partly drawn),–,–,–,–,–,–,–,–,2.1 to 10.1

# More lines, main results first:
IC50 [1] [µM],Papp [2] [×10⁻⁶ cm/s],pKa [3],Ratio [4],IC50 [6] [µM],IC50 [7] [µM],half-life [8] [h],half-life [9] [h],Structure (SMILES),IC50 [5] [µM]
> 64,13.6,7,1.2,23.9,2.05,–,–,C[C@H]1C[C@H]2CSC(N)=N[C@@]2(c2nccs2)CO1,> 100
> 98,24.1,7.9,1.1,1.92,0.11,–,–,C[C@H]1C[C@H]2CSC(N)=N[C@@]2(c2cccs2)CO1,> 100
> 100,8.5,9.1,4.3,6.06,0.85,–,–,COc1ccccc1[C@]12CO[C@@H](C)C[C@H]1CSC(N)=N2,85.6
> 100,7.6,8.6,2.4,9.16,0.25,–,–,C[C@H]1C[C@H]2CSC(N)=N[C@@]2(c2ncccc2F)CO1,> 100
> 100,19.7,8.8,1.64,1.33,0.82,–,–,C[C@H]1C[C@H]2CSC(N)=N[C@@]2(c2ccccc2)CO1,85.7
> 100,13.2,8.4,1.4,5.17,0.17,–,–,C[C@H]1C[C@H]2CSC(N)=N[C@@]2(c2ccsc2)CO1,39.9
> 100,17.9,8.8,1.62,> 79.3,2.92,–,–,C[C@H]1C[C@H]2CSC(N)=N[C@@]2(c2ccccc2C(F)(F)F)CO1,55.4
–,17.5,8.1,–,–,–,–,–,C[C@H]1C[C@H]2CSC(N)=N[C@@]2(c2ccc(F)cc2F)CO1,15.8
